In test [1] the target is T1, Protein kinase C epsilon type (Homo sapiens) (UniProt Q02156).
T1 sequence (whole entry): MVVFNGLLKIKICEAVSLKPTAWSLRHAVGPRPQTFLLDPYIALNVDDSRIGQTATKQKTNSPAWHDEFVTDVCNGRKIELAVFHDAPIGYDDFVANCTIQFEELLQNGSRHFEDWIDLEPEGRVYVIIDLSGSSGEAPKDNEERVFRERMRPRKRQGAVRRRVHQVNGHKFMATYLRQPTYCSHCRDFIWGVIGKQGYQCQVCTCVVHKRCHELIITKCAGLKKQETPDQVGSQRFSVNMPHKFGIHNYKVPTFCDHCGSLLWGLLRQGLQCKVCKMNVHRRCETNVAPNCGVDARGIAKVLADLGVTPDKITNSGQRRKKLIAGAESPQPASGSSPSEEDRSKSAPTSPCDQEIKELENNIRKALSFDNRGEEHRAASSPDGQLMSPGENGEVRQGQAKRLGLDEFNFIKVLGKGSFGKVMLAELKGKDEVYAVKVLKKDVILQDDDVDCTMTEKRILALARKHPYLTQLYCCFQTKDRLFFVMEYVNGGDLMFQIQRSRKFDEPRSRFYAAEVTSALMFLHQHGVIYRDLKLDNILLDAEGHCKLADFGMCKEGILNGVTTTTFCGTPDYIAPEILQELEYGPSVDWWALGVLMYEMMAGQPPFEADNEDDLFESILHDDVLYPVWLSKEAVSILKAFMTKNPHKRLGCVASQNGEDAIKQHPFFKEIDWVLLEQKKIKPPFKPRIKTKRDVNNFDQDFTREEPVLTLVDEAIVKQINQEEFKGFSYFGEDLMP
Nature of the test: (§1) Inhibition of recombinant PKCepsilon (unknown origin)-MBP-tagged RACK2 interaction after 1 hr by ELISA-based assay relative to untreated control. Set-up: residual binding, % of control: concentration or dose not given beside the values. To be noted: values are per cent of control. Put shortly: (§2)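 ELISA: plates coated with 100 ng recombinant PKCε in 20 mM Tris-HCl/100 mM NaCl pH 7.5 overnight at 4 °C, blocked with 3% BSA; PKCε activated 10 min at 30 °C with 60 μg/mL phosphatidylserine and 100 nM TPA; RACK2-MBP preincubated with agent 30 min, then 500 ng added for 1 h binding; anti-RACK2/HRP detection, ABTS at 420 nm; four experiments, quadruplicates, normalized to control; IC50 via CalcuSyn.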
In general terms: In an ELISA, binding on a coated surface is turned into a signal by an enzyme label.

The target of test [2] is T2, Protein kinase C epsilon type (Homo sapiens, UniProt Q02156).
T2 sequence (Q02156 whole entry): T1 sequence (whole entry)
Described as §1. Put shortly:
as §2

The source of these data is ChEMBL document CHEMBL3259708, “Thienoquinolines as novel disruptors of the PKCε/RACK2 protein-protein interaction” (J Med Chem, 2014).

As a reminder, the IC50 is the concentration that inhibits the measured activity by half.

With `Nc1c(C(=O)Nc2cccc(Cl)c2Cl)sc2nc3cc4c(cc3cc12)OCCO4`, the residual binding, % of control in test [1] was 57.6%.

For the compound H-EAVSLKPTRRRRRRR-OH, in test [2], the IC50 is 1.02 µM. In the case of `CCOC(=O)c1cccc(NC(=O)c2sc3nc4ccc(OC)cc4cc3c2N)c1`, the residual binding, % of control in test [1] came to 29.6%. For `CCOc1ccc2nc(NC(=O)c3sc4nc5cc(OC)ccc5cc4c3N)sc2c1`, the residual binding, % of control in test [1] worked out at 37.7%. Besides, in test [2], the half-maximal inhibitory concentration (IC50) stood at 25.5 µM. On to `O=C1NC(=O)N(Cc2ccccc2)C(=O)/C1=C\c1ccc2c(c1)OCO2`, for which the half-maximal inhibitory concentration (IC50) in test [2] was 28.5 µM.

As for `CC(=O)c1ccc(NC(=O)c2sc3nc4cc5c(cc4cc3c2N)OCCO5)cc1`, in test [1], the residual binding, % of control was 22.8%. With `CC(O)c1cccc(NC(=O)C2Sc3nc4cc5c(cc4cc3C2N)OCCO5)c1` (stereo not drawn), the residual binding, % of control in test [1] came out at 102%.

As for `C/C(=N\O)c1cccc(NC(=O)c2sc3nc4cc5c(cc4cc3c2N)OCCO5)c1`, the residual binding, % of control in test [1] stood at 46.2%. On to `COC(=O)c1cccc(NC(=O)c2sc3nc4cc5c(cc4cc3c2N)OCO5)c1`, for which the residual binding, % of control in test [1] is 30.8%. For `CCOc1ccc2nc3sc(C(=O)Nc4ccc(F)cc4)c(N)c3cc2c1`, the residual binding, % of control in test [1] is 60.5%. For `CC(=O)c1cccc(NC(=O)c2cc3cc4cc5c(cc4nc3s2)OCO5)c1`, in test [1], the residual binding, % of control turned out to be 51.2%. In the case of `COC(=O)c1cccc(NC(=O)c2sc3nc4cc5c(cc4cc3c2N)OCCO5)c1`, the residual binding, % of control in test [1] stood at 90.9%. In the case of `CCOC(=O)Cc1csc(NC(=O)c2sc3nc4ccc(OCC)cc4cc3c2N)n1`, the residual binding, % of control in test [1] was 32.4%. Still for that read-out and setting: to `C/C(=N\OCC(=O)O)c1cccc(NC(=O)c2sc3nc4cc5c(cc4cc3c2N)OCCO5)c1` belongs 59.3%; to `CC(=O)c1cccc(NC(=O)c2sc3nc4cc5c(cc4cc3c2N)OCO5)c1`, 58.9%. H-EAVSLKPT-OH: the IC50 in test [2] turned out to be 1.02 µM.

Consider `COc1ccc(NC(=O)c2sc3nc4ccccc4cc3c2N)cc1`, for which, in test [1], the residual binding, % of control amounted to 42.7%. As to `COc1ccc2nc3sc(C(=O)Nc4ccc(N5CCOCC5)cc4)c(N)c3cc2c1`, the residual binding, % of control in test [1] was determined as 32.9%.

For `Nc1c(C(=O)Nc2cccc(Cl)c2)sc2nc3cc4c(cc3cc12)OCCO4`, the residual binding, % of control in test [1] was 58%.

As to `CC(=O)c1cccc(NC(=O)c2cc3cc4cc5c(cc4nc3s2)OCCO5)c1`, the residual binding, % of control in test [1] is 64.9%. In the case of `CO/N=C(\C)c1cccc(NC(=O)c2sc3nc4cc5c(cc4cc3c2N)OCCO5)c1`, the residual binding, % of control in test [1] worked out at 48.3%. In the case of `COc1ccc2cc3c(N)c(C(=O)Nc4c(C)cccc4C)sc3nc2c1`, the residual binding, % of control in test [1] worked out at 60.8%.
